The target of the experiment is Hck^3D V284C (Homo sapiens, UniProt P08631, V276C). Description: Inhibitor IC50 determination, fluorescent SFK peptide kinase assay. It is filed as biochemical. Conditions: 1 mM ATP. Put shortly: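 Kinase concentrations were set in the linear range by prior titration: Src3D WT or V284C at 7.5 nM, Hck3D WT or V284C at 5 nM. Kinase was incubated 30 min with test compound (30 μM top, 3-fold serial dilutions, 10 points) and 1 mM ATP in HEPES pH 7.5 buffer with MgCl2, EGTA, BSA, vanadate and BME. Then 20 μM pyrene-labelled SFK peptide was added for 2 h. Fluorescence was read at ex 344/em 405 nm, in triplicate.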

Molecules are shown by their SMILES.

Hck^3D V284C, sequence (P08631 81-526 V276C): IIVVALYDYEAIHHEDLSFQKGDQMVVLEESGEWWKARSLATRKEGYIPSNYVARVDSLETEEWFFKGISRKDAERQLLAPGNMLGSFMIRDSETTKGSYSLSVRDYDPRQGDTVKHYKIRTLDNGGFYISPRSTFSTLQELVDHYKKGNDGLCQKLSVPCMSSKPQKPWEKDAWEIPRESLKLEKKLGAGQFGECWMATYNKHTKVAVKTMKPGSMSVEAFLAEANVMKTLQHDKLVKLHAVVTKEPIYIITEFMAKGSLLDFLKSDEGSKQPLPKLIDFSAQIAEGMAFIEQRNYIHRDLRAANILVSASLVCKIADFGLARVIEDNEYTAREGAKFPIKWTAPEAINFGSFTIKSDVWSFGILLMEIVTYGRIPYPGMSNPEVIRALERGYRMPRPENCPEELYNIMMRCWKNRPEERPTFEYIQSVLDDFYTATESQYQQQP

`COCCn1c(/C=C(/C#N)C(=O)NC(C)C)c(-c2ccc(Cl)cc2)c2c(N)ncnc21` [compound 1, (E)- & (Z)-3-(4-Amino-5-(4-chlorophenyl)-7-(2-methoxyethyl)-7H-pyrrolo[2,3-d]pyrimidin-6-yl)-2-cyano-N-isopropylacrylamide]: the “inhibition of Hck V284C (IC50, Figure 4C)” value is reported as “potently inhibited”. On to `COCCn1c(/C=C(/C#N)C(=O)NC(C)C)c(-c2ccc(Oc3ccccc3)cc2)c2c(N)ncnc21` [compound 2, (E)- & (Z)-3-(4-Amino-7-(2-methoxyethyl)-5-(4-phenoxyphenyl)-7H-pyrrolo[2,3-d]pyrimidin-6-yl)-2-cyano-N-isopropylacrylamide], for which the “inhibition of Hck V284C (IC50, Figure 4C)” value is “potently inhibited”.

(Values after publication PMC6474823 (Molecular cell, 2019).)
